Measurements of several laboratories.
Protocols differ between the studies behind these lines.
FGFR2: Fibroblast growth factor receptor 2 (FGFR2, Homo sapiens, UniProt P21802)
FGFR2 N549H: Fibroblast growth factor receptor 2 (FGFR2, Homo sapiens, UniProt P21802, N549H)

| SMILES | target | observed | mode | method | concentration | measurement | result |
| --- | --- | --- | --- | --- | --- | --- | --- |
| O=C1Nc2ccc(Cl)cc2C1=Cc1cc(Cl)c(O)c(Cl)c1 | FGFR2 | cell-free assay |  |  | 0.5 µM | remaining signal | 92% |
| C[C@@H]1CN(c2cc(-c3n[nH]c4ccc(OC5(C)CC5)cc34)ncn2)C[C@H](C)O1 | FGFR2 | cell-free assay |  | competition with immobilised ligand | 0.1 µM | remaining binding | 96% |
| CS(=O)(=O)CCNCc1ccc(-c2ccc3ncnc(Nc4ccc(OCc5cccc(F)c5)c(Cl)c4)c3c2)o1 | FGFR2 | cell-free assay |  |  | 0.5 µM | remaining signal | 96.4% |
| CCN(CC)CCNC(=O)c1c(C)[nH]c(/C=C2\C(=O)Nc3ccc(F)cc32)c1C | FGFR2 | enzyme activity | inhibitor |  | 10 µM | inhibition | 94% |
| Cc1ccc(C(=O)Nc2ccc(CN3CCN(C)CC3)c(C(F)(F)F)c2)cc1C#Cc1cnc2cccnn12 | FGFR2 | cell-free assay |  |  | 23.5 nM | remaining signal | 32% |
| Cc1sc(C(=O)NC2COC2)cc1-n1cc(NC(=O)Nc2c(F)cccc2Cl)cn1 | FGFR2 | enzyme activity | inhibitor |  | 10 µM | remaining activity | 105% |
| CCCOc1ccc(OC)c(F)c1C(=O)c1ccc(C(=O)N[C@@H]2CNC[C@H]2NC(=O)c2ccc3[nH]ncc3c2)cc1 | FGFR2 N549H | enzyme activity | inhibitor |  | 10 µM | remaining activity | 69% |
| Cc1cc(NC(=O)c2cccc3cc(-c4cccc5[nH]nc(N)c45)ccc23)ccc1F | FGFR2 N549H | enzyme activity | inhibitor |  | 0.1 µM | activity vs control | 33% |
| COc1cc(Cl)c(C(=O)N[C@@H](CN[C@H]2CC[C@@H](N)CC2)Cc2ccc(C#N)cc2)cc1-c1ccc(CN[C@H](C)c2ccc(C)cc2)o1 | FGFR2 | enzyme activity | inhibitor |  | 1 µM | remaining activity | 102% |
| Cc1ccc(NC(=O)c2ccc(C)c(C(F)(F)F)c2)cc1C#Cc1nn(C2CCC(O)CC2)c2ncnc(N)c12 (centres unmarked) | FGFR2 N549H | cell-free assay |  |  | 10 µM | remaining signal | -1% |
| Cc1ccc(Nc2nccc(N(C)c3ccc4c(C)n(C)nc4c3)n2)cc1S(N)(=O)=O | FGFR2 | enzyme activity | inhibitor |  | 0.3 µM | inhibition | 92% |
| Cc1cnc(NC2CCOCC2)nc1-n1cnc(C(=O)NC(CN)c2cc(F)cc(Cl)c2)c1 (centres unmarked) | FGFR2 | enzyme activity | inhibitor | radiometric | 1 µM | remaining activity | 100% |
| N#CCCc1ccc2c(c1)-c1[nH]c3ccc([N+](=O)[O-])cc3c1CC(=O)N2 | FGFR2 | cell-free assay |  |  | 0.5 µM | remaining signal | 93.2% |
| CC(C)(C)c1nc2c(s1)c1nc(N)ncc1c1ccc(NS(=O)(=O)c3c(F)cccc3F)c(F)c12 | FGFR2 | enzyme activity | inhibitor | radiometric | 1 µM | remaining activity | 91% |
| O=C(Nc1cccnn1)N1CCC(=Cc2cccc(Oc3ccc(C(F)(F)F)cn3)c2)CC1 | FGFR2 | cell-free assay |  | competition with immobilised ligand | 1 µM | remaining binding | 96% |
| CNC(=O)c1cc(Oc2ccc(NC(=O)Nc3ccc(Cl)c(C(F)(F)F)c3)cc2)ccn1 | FGFR2 | enzyme activity | inhibitor |  | 10 µM | inhibition | 98% |
| CN(c1ccnc(CNc2nc(Nc3ccc4c(c3)CC(=O)N4)ncc2C(F)(F)F)n1)S(C)(=O)=O | FGFR2 | cell-free assay |  | competition with immobilised ligand | 1 µM | remaining binding | 59% |
| Nc1ncnc2occ(-c3ccc(NC(=O)Nc4cc(C(F)(F)F)ccc4F)cc3)c12 | FGFR2 | cell-free assay |  |  | 20 µM | remaining signal | 0% |
| CCc1ccccc1C(=O)Nc1n[nH]c2c(C)c(F)c(C3C(C#N)=C(C)N(C)C(C)=C3C#N)cc12 | FGFR2 | cell-free assay |  | competition with immobilised ligand | 1 µM | remaining binding | 83% |
| CN(C)C1CCN(CC#Cc2nn(C3CCCC3)c3nc(NCc4ccccc4)ncc23)C1 (centres unmarked) | FGFR2 | enzyme activity | inhibitor | FRET | 1 µM | inhibition | 8% |
| CN(C)CC#Cc1ccc(OCCCc2sc(N3CCc4cccc(C(=O)Nc5nc6ccccc6s5)c4C3)nc2C(=O)O)c(F)c1 | FGFR2 | cell-free assay |  | competition with immobilised ligand | 1 µM | remaining binding | 98% |
| Cc1ccc(NC(=O)c2ccc(CN3CCN(C)CC3)cc2)cc1Nc1nc(-c2cccnc2)cs1 | FGFR2 | cell-free assay |  |  | 0.5 µM | remaining signal | 100% |
| Cc1nc(C2CCN(C(=O)c3ccc(OC(F)(F)F)cc3N)CC2)c2ncc(N3CCN(C)CC3)cc2n1 | FGFR2 | cell-free assay |  | competition with immobilised ligand | 1 µM | remaining binding | 100% |
| CCN(CC)c1ccc(C2=NNC(=O)CC2C)cc1[N+](=O)[O-] (centres unmarked) | FGFR2 | enzyme activity | inhibitor |  | 10 µM | remaining activity | 115% |
| Nc1nc(Nc2ccc(S(N)(=O)=O)cc2)nn1C(=O)c1c(F)cccc1F | FGFR2 | cell-free assay |  |  | 0.5 µM | remaining signal | 79.7% |
| CN([C@@H]1CCc2c(CC(=O)O)c3ccccc3n2C1)S(=O)(=O)c1ccc(F)cc1 | FGFR2 | cell-free assay |  | competition with immobilised ligand | 1 µM | remaining binding | 80% |
